Active and inactive are the calls of the source. The calls are words filed in the database; no cut-off is given here.
Tests used:
SNU-387 = assay: Cytotoxicity against human SNU-387 cells assessed as cell growth inhibition incubated for 72 hrs by SRB assay; type: functional, cell-based; settings: SNU-387, 72 h
Procedure, shortened: (§1)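 Cells seeded at 1000–3000 per well, treated after 24 h with 2.5–40 μM (40, 20, 10, 5, 2.5 μM) for 72 h, in duplicate or triplicate; DMSO negative control. Fixed with 10% TCA 1 h at 4 °C, stained with 0.4% SRB in 1% acetic acid, dye solubilized in 10 mM TBS, A515 read; OD normalized to DMSO control, IC50 from growth-inhibition curves.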

PLC = assay: Cytotoxicity against human PLC cells assessed as cell growth inhibition incubated for 72 hrs by SRB assay; type: functional, cell-based; procedure, shortened: as §1
SNU-398 = assay: Cytotoxicity against human SNU-398 cells assessed as cell growth inhibition incubated for 72 hrs by SRB assay; type: functional, cell-based; settings: SNU-398, 72 h; procedure, shortened: as §1
[1] = molecular target: Proto-oncogene tyrosine-protein kinase Src (Homo sapiens) (UniProt P12931); assay: Inhibition of Src activation in human Huh-7 cells assessed as decrease in Cdk2 level at 5 uM incubated for 72 hrs by Western blot analysis; type: cell-based
Chain of Proto-oncogene tyrosine-protein kinase Src (Homo sapiens) (P12931 2-536 limits assumed): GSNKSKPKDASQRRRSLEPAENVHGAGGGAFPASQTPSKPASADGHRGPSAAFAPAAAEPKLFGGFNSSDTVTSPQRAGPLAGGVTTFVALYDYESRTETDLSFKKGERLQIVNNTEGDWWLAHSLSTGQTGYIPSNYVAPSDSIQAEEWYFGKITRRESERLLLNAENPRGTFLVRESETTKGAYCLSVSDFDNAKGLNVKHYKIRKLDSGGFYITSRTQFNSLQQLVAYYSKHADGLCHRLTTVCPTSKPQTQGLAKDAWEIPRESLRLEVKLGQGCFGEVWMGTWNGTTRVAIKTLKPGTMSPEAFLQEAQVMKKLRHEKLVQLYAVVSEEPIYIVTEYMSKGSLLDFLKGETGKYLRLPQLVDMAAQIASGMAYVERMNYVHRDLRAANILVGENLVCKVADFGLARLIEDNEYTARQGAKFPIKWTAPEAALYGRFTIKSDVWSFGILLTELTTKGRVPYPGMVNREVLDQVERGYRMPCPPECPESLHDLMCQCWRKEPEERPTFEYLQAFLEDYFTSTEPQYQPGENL
Procedure, shortened: (§2)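 Huh7 cells (300 000 per dish) treated 24 h after seeding with 5 μM or DMSO for 72 h. Immunoblot for PARP-1, phospho-Src Tyr416, Src, Rb, phospho-Rb Ser807/811, Cdk2; calnexin and actin as loading controls.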

Huh-7 [2] = assay: Induction of cell cycle arrest in human Huh-7 cells assessed as increase in accumulation of cells at subG1 phase at 5 uM incubated for 72 hrs by PI staining based flow cytometry; type: functional
Procedure, shortened: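 Huh7 and Mahlavu cells serum-starved 24 h to synchronize, then given 5 μM or DMSO in fresh growth medium for 72 h. Trypsinized, fixed in ice-cold 70% ethanol at least 3 h at −20 °C, PI-stained with a cell cycle kit, analyzed by flow cytometry for SubG1.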

Huh-7 [3] = assay: Induction of apoptosis in human Huh-7 cells assessed as increase in PARP-1 cleavage at 5 uM incubated for 72 hrs by Western blot analysis; type: functional, cell-based; procedure, shortened: as §2
MCF7 = assay: Cytotoxicity against human MCF7 cells assessed as cell growth inhibition incubated for 72 hrs by SRB assay; type: functional, cell-based; settings: MCF7, 72 h; procedure, shortened: as §1
SNU-182 = assay: Cytotoxicity against human SNU-182 cells assessed as cell growth inhibition incubated for 72 hrs by SRB assay; type: functional, cell-based; settings: SNU-182, 72 h; procedure, shortened: as §1
SNU-475 = assay: Cytotoxicity against human SNU-475 cells assessed as cell growth inhibition incubated for 72 hrs by SRB assay; type: functional, cell-based; settings: SNU-475, 72 h; procedure, shortened: as §1
Huh-7 [4] = assay: Upregulation of intracellular ATP level in human Huh-7 cells at 5 uM incubated for 72 hrs by Kinase Glo assay; type: functional, cell-based
Procedure, shortened: (§3)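 Huh7 and Mahlavu cells grown 24 h, then treated with 5 μM for 72 h. Lysates protein-normalized by Bradford; ATP read by Kinase-Glo Plus luminescence per kit protocol. Staurosporine positive control, DMSO negative control.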

Hep 3B2 = assay: Cytotoxicity against human Hep3B cells assessed as cell growth inhibition incubated for 72 hrs by SRB assay; type: functional, cell-based; procedure, shortened: as §1
SNU-449 = assay: Cytotoxicity against human SNU-449 cells assessed as cell growth inhibition incubated for 72 hrs by SRB assay; type: functional, cell-based; settings: SNU-449, 72 h; procedure, shortened: as §1
Huh-7 [5] = assay: Cytotoxicity against human Huh-7 cells assessed as cell growth inhibition at 0.625 to 5 uM measured upto 72 hrs by RT-CES analysis; type: functional, cell-based; settings: dose 0.625-5 µM
Procedure, shortened: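 Huh7 cells, 2000 per well, treated 24 h after seeding alongside DMSO control; cell index from impedance recorded every 30 min; plots for each concentration normalized to DMSO-treated cells.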

Huh-7 [6] = assay: Induction of morphological changes in human Huh-7 cells assessed as horseshoe-like condensed nuclei at 5 uM incubated for 72 hrs by Hoechst 33258 dye based microscopy; type: functional, cell-based
Procedure, shortened: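 Huh7 cells on coverslips (50 000 per well) given 5 μM or DMSO 24 h after seeding for 72 h; permeabilized with ice-cold methanol 10 min, Hoechst 33258 stain 5 min in the dark, imaged by fluorescence microscopy with 40× objective.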

Mahlavu [7] = assay: Cytotoxicity against human Mahlavu cells assessed as cell growth inhibition incubated for 72 hrs by SRB assay; type: functional, cell-based; procedure, shortened: as §1
[8] = molecular target: ALK tyrosine kinase receptor (Homo sapiens) (UniProt Q9UM73); assay: Inhibition of human ALK at 5 uM by Kinomescan profiling analysis relative to control
Chain of ALK tyrosine kinase receptor (Homo sapiens) (Q9UM73 19-1620 limits assumed): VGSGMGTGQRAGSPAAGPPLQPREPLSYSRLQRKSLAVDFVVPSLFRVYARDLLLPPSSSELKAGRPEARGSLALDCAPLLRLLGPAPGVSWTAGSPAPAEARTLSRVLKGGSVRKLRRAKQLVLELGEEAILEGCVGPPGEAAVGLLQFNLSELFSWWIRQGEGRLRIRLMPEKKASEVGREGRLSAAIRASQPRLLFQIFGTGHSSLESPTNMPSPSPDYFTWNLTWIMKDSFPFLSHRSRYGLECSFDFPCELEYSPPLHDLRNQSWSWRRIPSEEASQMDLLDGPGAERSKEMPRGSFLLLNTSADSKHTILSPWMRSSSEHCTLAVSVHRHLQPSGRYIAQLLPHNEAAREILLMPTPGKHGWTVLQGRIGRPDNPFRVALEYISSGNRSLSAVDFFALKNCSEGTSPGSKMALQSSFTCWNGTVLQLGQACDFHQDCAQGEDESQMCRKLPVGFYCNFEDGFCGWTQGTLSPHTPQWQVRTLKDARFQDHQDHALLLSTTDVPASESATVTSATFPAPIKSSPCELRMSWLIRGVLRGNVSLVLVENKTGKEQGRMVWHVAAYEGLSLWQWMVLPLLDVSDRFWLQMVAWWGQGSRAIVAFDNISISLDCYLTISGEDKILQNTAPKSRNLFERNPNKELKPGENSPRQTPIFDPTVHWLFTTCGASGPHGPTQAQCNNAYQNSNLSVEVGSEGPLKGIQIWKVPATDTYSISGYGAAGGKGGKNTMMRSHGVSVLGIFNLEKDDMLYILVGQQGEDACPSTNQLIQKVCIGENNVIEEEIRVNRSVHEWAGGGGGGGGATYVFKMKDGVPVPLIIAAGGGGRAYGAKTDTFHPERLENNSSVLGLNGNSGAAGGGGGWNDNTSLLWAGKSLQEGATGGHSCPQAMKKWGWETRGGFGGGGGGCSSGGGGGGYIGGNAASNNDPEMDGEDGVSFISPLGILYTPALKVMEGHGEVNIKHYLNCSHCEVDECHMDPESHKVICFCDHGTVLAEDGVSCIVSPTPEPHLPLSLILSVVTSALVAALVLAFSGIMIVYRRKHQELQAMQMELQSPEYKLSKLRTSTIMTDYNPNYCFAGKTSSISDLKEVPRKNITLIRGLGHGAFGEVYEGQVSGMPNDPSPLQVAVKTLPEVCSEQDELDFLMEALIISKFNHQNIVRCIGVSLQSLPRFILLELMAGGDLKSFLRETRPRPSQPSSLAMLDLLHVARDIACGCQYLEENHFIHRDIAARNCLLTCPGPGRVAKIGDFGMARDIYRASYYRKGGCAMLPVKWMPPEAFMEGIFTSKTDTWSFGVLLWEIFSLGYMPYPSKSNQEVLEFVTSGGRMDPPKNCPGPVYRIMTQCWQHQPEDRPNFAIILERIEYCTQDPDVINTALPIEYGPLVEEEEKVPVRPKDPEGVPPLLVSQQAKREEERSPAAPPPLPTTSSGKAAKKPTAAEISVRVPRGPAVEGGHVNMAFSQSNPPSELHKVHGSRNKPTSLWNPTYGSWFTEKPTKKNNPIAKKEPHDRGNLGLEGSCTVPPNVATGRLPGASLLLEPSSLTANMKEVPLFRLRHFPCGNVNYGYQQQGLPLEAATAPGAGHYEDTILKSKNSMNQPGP
Procedure, shortened: (§4)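 Compounds in DMSO screened by KINOMEScan against a panel of human kinases for direct interaction, at 5000 nM or 10 000 nM depending on compound; scores calculated relative to DMSO negative control.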

[9] = Cytotoxicity against human FOCUS cells assessed as cell growth inhibition incubated for 72 hrs by SRB assay; type: functional, cell-based; procedure, shortened: as §1
Huh-7 [10] = assay: Cytotoxicity against human Huh-7 cells assessed as cell growth inhibition incubated for 72 hrs by SRB assay; type: functional, cell-based; settings: Huh-7, 72 h; procedure, shortened: as §1
[11] = molecular target: Proto-oncogene tyrosine-protein kinase Src (Homo sapiens) (UniProt P12931); assay: Inhibition of Src activation in human Huh-7 cells assessed as decrease in phosphorylated Rb level at 5 uM incubated for 72 hrs by Western blot analysis; type: cell-based; procedure, shortened: as §2
[12] = molecular target: Tyrosine-protein kinase BTK (Homo sapiens) (UniProt Q06187); assay: Inhibition of human BTK at 5 uM by Kinomescan profiling analysis relative to control; procedure, shortened: as §4
Chain of Tyrosine-protein kinase BTK (Homo sapiens) (Q06187 whole entry): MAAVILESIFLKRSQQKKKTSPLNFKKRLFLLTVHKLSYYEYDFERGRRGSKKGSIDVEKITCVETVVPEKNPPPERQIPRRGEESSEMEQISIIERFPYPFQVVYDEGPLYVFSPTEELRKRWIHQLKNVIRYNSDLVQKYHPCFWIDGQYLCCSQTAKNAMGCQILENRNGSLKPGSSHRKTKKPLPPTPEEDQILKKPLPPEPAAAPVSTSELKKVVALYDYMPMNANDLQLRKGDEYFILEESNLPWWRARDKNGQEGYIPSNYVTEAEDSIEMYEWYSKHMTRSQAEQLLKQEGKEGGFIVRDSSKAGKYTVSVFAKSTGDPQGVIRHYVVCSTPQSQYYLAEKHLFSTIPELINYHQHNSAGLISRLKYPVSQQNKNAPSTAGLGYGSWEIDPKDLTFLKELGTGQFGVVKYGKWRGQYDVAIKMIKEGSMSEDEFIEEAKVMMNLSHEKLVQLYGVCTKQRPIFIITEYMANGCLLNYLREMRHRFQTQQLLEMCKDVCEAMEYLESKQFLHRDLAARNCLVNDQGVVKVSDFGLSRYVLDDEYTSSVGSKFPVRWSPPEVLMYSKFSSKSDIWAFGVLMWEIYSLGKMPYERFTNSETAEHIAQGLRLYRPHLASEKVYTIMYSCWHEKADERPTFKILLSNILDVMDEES

HepG2 = assay: Cytotoxicity against human HepG2 cells assessed as cell growth inhibition incubated for 72 hrs by SRB assay; type: functional, cell-based; settings: HepG2, 72 h; procedure, shortened: as §1
[13] = molecular target: Proto-oncogene tyrosine-protein kinase Src (Homo sapiens) (UniProt P12931); assay: Inhibition of Src activation in human Huh-7 cells assessed as decrease in phosphorylated Src level at 5 uM incubated for 72 hrs by Western blot analysis; type: cell-based; procedure, shortened: as §2
Mahlavu [14] = assay: Upregulation of intracellular ATP level in human Mahlavu cells at 5 uM incubated for 72 hrs by Kinase Glo assay; type: functional, cell-based; procedure, shortened: as §3
SNU-423 = assay: Cytotoxicity against human SNU-423 cells assessed as cell growth inhibition incubated for 72 hrs by SRB assay; type: functional, cell-based; settings: SNU-423, 72 h; procedure, shortened: as §1
HCT-116 = assay: Cytotoxicity against human HCT-116 cells assessed as cell growth inhibition incubated for 72 hrs by SRB assay; type: functional, cell-based; settings: HCT-116, 72 h; procedure, shortened: as §1
[15] = molecular target: Proto-oncogene tyrosine-protein kinase Src (Homo sapiens) (UniProt P12931); assay: Inhibition of Src activation in human Huh-7 cells assessed as decrease in cyclin E level at 5 uM incubated for 72 hrs by Western blot analysis; type: cell-based; procedure, shortened: as §2
[16] = molecular target: T1, Discoidin domain-containing receptor 2 (Homo sapiens) (UniProt Q16832); assay: Inhibition of human DDR2 at 10 uM by Kinomescan profiling analysis relative to control; procedure, shortened: as §4
T1 sequence (whole entry): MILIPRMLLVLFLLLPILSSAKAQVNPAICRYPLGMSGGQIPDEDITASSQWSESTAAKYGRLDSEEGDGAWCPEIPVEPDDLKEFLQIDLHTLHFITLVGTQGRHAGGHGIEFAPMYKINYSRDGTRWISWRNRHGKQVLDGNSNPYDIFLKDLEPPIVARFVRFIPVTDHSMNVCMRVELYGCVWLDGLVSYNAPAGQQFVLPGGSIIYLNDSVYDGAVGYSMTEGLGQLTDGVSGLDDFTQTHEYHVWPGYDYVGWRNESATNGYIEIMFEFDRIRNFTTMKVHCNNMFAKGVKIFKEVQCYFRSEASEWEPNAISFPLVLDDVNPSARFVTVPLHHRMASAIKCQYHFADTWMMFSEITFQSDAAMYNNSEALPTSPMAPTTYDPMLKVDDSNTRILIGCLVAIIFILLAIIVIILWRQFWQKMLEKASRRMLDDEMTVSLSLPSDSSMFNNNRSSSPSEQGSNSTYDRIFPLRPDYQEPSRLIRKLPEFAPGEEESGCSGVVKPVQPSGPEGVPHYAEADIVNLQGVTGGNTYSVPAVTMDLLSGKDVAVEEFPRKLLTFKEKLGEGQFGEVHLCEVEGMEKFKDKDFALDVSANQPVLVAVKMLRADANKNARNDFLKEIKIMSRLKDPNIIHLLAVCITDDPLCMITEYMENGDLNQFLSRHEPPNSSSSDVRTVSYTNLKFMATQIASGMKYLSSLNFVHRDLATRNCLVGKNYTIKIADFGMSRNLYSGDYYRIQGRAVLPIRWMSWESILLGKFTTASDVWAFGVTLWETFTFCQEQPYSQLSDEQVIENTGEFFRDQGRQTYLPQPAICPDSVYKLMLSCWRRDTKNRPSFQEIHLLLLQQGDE

Structure (SMILES)	IC50 (SNU-387)	IC50 (PLC)	IC50 (SNU-398)	Activity (Huh-7 [2])	Activity (Huh-7 [3])	IC50 (MCF7)	IC50 (SNU-182)	IC50 (SNU-475)	Activity (Huh-7 [4])	IC50 (Hep 3B2)	IC50 (SNU-449)	growth inhibition (GI) (Huh-7 [5])	Activity (Huh-7 [6])	IC50 (Mahlavu [7])	IC50 [9]	IC50 (Huh-7 [10])	IC50 (HepG2)	Activity (Mahlavu [14])	IC50 (SNU-423)	IC50 (HCT-116)	also measured
c1ccc(N2CCN(c3ncnc4c3ncn4C3CCCC3)CC2)cc1	13 µM	4 µM	1200 nM	Active	Active	100 nM	6 µM	5.8 µM	Active	< 100 nM	2000 nM	Active	Active	200 nM	600 nM	1000 nM	2400 nM	Active	11 µM	2100 nM	inhibition [1]: Active; inhibition [8]: 13%; inhibition [11]: Active; inhibition [12]: 1.9%; inhibition [13]: Active; inhibition [15]: Active
c1ccc(Oc2ccc(-c3ncnc4c3ncn4C3CCCC3)cc2)cc1	20 µM	6.5 µM	200 nM	Active	Active	2800 nM	65 µM	2.5 µM	inactive	100 nM	< 100 nM	Active	Active	100 nM	500 nM	700 nM	2 nM	inactive	9.9 µM	800 nM	inhibition [16]: 6%

— ChEMBL document CHEMBL5329223, “Newly synthesized 6-substituted piperazine/phenyl-9-cyclopentyl containing purine nucleobase analogs act as potent anticancer agents and induce apoptosis via inhibiting Src in hepatocellular carcinoma cells” (RSC Med Chem, 2023)
